Activity calls are given as the source filed them. The calls are words filed in the database; no cut-off is given here.
How the values were obtained:
[1] = Cytotoxicity against african green monkey Vero cells by MTT assay; assay type: cell-based; conditions: chlorocebus sabaeus, read-out: LC50 (the source's name)
Plasmodium berghei [2] = assay: Antimalarial activity against Plasmodium berghei infected in mouse assessed as effect on curate rate at split dose of 40 mg/kg/day, po for 3 days; assay type: functional, organism-based
How it was run: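 Mice were infected ip with 10^6 P. berghei-parasitized erythrocytes. The compound was given in hydroxyethylcellulose-Tween 20 vehicle, 5 mice per group, starting on day 3 post-infection. Regimens were once-daily or split daily oral doses over 3 days, subcutaneous dosing, or dosing over 7 days. Read-outs were posttreatment parasitemia on day 6 as a fraction of controls and the number of mice cured.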

[3] = AUC in ICR mouse at 50 mg/kg/day, po by LC/MS analysis; assay type: ADME, organism-based; set-up: route oral; conditions: plasma
How it was run: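 Male ICR mice, 8 weeks old, got one 50 mg/kg dose either orally or subcutaneously, with three groups of six mice per route. One mouse per group was killed at 15, 30 and 60 min and at 3, 6 and 24 h. Plasma was deproteinized with 2 volumes of acetonitrile and analysed by LC-MS/MS on a C18 column against 0–500 ng/ml standards, with parent and acid metabolite measured in the same sample. Each six-mouse group was treated as one "animal" and fitted to a two-compartment model. AUC was taken by the linear trapezoidal rule extrapolated to infinity, and Cmax and Tmax were read per "animal".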

Plasmodium falciparum [4] = assay: Antimicrobial activity against Plasmodium falciparum W2 at […] in presence of mefloquine; assay type: functional
How it was run: (§1)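 In vitro fixed-ratio isobologram using a SYBR green I fluorescence assay. […] IC50s were standardized and FIC50 and ΣFIC50 calculated by the Berenbaum method. Reported as the average ΣFIC across dilutions or the average maximum ΣFIC, from at least 2 experiments.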

Plasmodium falciparum [5] = assay: Antimicrobial activity against Plasmodium falciparum W2 at […] in presence of artemisinin; assay type: functional; how it was run: as §1
Plasmodium berghei [6] = assay: Antimalarial activity against Plasmodium berghei infected in mouse assessed as parasitemia level at 160 mg/kg/day for 3 days measured on day 3 in presence of 2 […] chloroquine (reference value: 0.46%); assay type: functional
How it was run: (§2)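 Mice were infected ip with 10^6 P. berghei-parasitized erythrocytes. The compound was given orally once daily on days 3, 4 and 5 post-infection in hydroxyethylcellulose-Tween 20 vehicle, alone or together with chloroquine, with 5 mice per dose group. Parasitemia (%) was read on days 3 and 6, and cures were counted as animals cured out of 5.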

Plasmodium berghei [7] = assay: Antimalarial activity against Plasmodium berghei infected in mouse assessed as parasitemia level at 3.2 mg/kg/day for 3 days measured on day 3 in presence of 4 mg/kg/day chloroquine (reference value: 0.46%); assay type: functional
Plasmodium berghei [8] = assay: Antimalarial activity against Plasmodium berghei infected in mouse assessed as effect on cure rate at 12.8 mg/kg/day for 3 days measured on day 6 in presence of 16 mg/kg/day chloroquine; assay type: functional, organism-based; how it was run: as §2

Nc1cccc(-c2csc(NC(=O)CCCCCCC(=O)NO)n2)c1
CC50 [1]: 950 nM | Activity (Plasmodium berghei [2]): inactive | AUC [3]: 3690 ng·h/mL | fractional inhibitory concentration index (FICI) (Plasmodium falciparum [4]): 2.1 | fractional inhibitory concentration index (FICI) (Plasmodium falciparum [5]): 2.1 | Activity (Plasmodium berghei [6]): 0.5% | Activity (Plasmodium berghei [7]): 0.6% | Activity (Plasmodium berghei [8]): inactive

From ChEMBL document CHEMBL1629555, “Antimalarial activity of phenylthiazolyl-bearing hydroxamate-based histone deacetylase inhibitors” (Antimicrob Agents Chemother, 2008)
